Experimental findings from ChEMBL document CHEMBL1136290, “Concise synthesis and biological activities of 2alpha-alkyl- and 2alpha-(omega-hydroxyalkyl)-20-epi-1alpha,25-dihydroxyvitamin D3” (2003) are described below.

Molecules are shown by their SMILES.

The target in test [1] is T1, Vitamin D3 receptor (Bos taurus) (UniProt Q28037).
T1 sequence (whole entry): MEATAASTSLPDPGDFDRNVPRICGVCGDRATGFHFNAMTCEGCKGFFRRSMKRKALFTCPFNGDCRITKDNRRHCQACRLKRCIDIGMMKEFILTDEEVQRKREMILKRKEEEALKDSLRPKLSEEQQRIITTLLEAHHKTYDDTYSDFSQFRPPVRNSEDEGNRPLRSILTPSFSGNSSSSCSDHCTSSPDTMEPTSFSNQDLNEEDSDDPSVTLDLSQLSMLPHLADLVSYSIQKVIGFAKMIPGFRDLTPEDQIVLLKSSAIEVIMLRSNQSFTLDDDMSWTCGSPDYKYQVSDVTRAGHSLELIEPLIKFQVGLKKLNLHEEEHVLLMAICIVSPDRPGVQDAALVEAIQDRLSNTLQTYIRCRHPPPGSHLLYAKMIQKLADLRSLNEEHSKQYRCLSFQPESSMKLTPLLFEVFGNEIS
The experiment in a line: Binding affinity at bovine thymus Vitamin D3 receptor relative to 1-alpha,25-Dihydroxyvitamin D3.

A further test has as its system HL-60. The experiment in a line: In vitro induction of HL-60 cell differentiation. In kind it is functional, Homo sapiens. More on the design: reference not given here. An outline of the steps:
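HL-60 differentiation was scored by the NBT reduction method.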

As for `C=C1/C(=C\C=C2/CCC[C@]3(C)[C@@H]([C@H](C)CCCC(C)(C)O)CC[C@@H]23)C[C@@H](O)[C@H](CC)[C@@H]1O`, the relative binding affinity (RBA) in test [1] was 40. This compound also returned a Potency in the test on HL-60 of 106.
Taken in the same sequence, the figures for `C=C1/C(=C\C=C2/CCC[C@]3(C)[C@@H]([C@@H](C)CCCC(C)(C)O)CC[C@@H]23)C[C@@H](O)[C@H](CCC)[C@@H]1O` were 119 and 1750.
For `C=C1/C(=C\C=C2/CCC[C@]3(C)[C@@H]([C@H](C)CCCC(C)(C)O)CC[C@@H]23)C[C@@H](O)C[C@@H]1O` [CALCITRIOL], in that order: 100 and 100.
For `C=C1/C(=C\C=C2/CCC[C@]3(C)[C@@H]([C@@H](C)CCCC(C)(C)O)CC[C@@H]23)C[C@@H](O)[C@H](CO)[C@@H]1O`, in that order: 190 and 570.
With `C=C1/C(=C\C=C2/CCC[C@]3(C)[C@@H]([C@H](C)CCCC(C)(C)O)CC[C@@H]23)C[C@@H](O)[C@H](CO)[C@@H]1O`, the relative binding affinity (RBA) in test [1] is 20. Besides, the Potency in the test with HL-60 amounted to 10.
For `C=C1/C(=C\C=C2/CCC[C@]3(C)[C@@H]([C@@H](C)CCCC(C)(C)O)CC[C@@H]23)C[C@@H](O)[C@H](CCCCO)[C@@H]1O`, in that order: 183 and 3910.
Taken in the same sequence, the figures for `C=C1/C(=C\C=C2/CCC[C@]3(C)[C@@H]([C@H](C)CCCC(C)(C)O)CC[C@@H]23)C[C@@H](O)[C@H](CCO)[C@@H]1O` were 70 and 86.
Taken in the same sequence, the figures for `C=C1/C(=C\C=C2/CCC[C@]3(C)[C@@H]([C@H](C)CCCC(C)(C)O)CC[C@@H]23)C[C@@H](O)[C@H](CCCCO)[C@@H]1O` were 120 and 460.
In test [1], `C=C1/C(=C\C=C2/CCC[C@]3(C)[C@@H]([C@H](C)CCCC(C)(C)O)CC[C@@H]23)C[C@@H](O)[C@H](CCC)[C@@H]1O` had a relative binding affinity (RBA) of 20. The compound further displayed a Potency with HL-60 of 44.
For `C=C1/C(=C\C=C2/CCC[C@]3(C)[C@@H]([C@@H](C)CCCC(C)(C)O)CC[C@@H]23)C[C@@H](O)[C@H](CCCO)[C@@H]1O`, in that order: 370 and 4900.
Taken in the same sequence, the figures for `C=C1/C(=C\C=C2/CCC[C@]3(C)[C@@H]([C@@H](C)CCCC(C)(C)O)CC[C@@H]23)C[C@@H](O)[C@H](CCCC)[C@@H]1O` were 33 and 2300.
For `C=C1/C(=C\C=C2/CCC[C@]3(C)[C@@H]([C@H](C)CCCC(C)(C)O)CC[C@@H]23)C[C@@H](O)[C@H](CCCO)[C@@H]1O`, in that order: 300 and 240.
As to `C=C1/C(=C\C=C2/CCC[C@]3(C)[C@@H]([C@@H](C)CCCC(C)(C)O)CC[C@@H]23)C[C@@H](O)[C@H](CCO)[C@@H]1O`, the relative binding affinity (RBA) in test [1] worked out at 320. The Potency in the test with HL-60 is listed as 4030.
For `C=C1/C(=C\C=C2/CCC[C@]3(C)[C@@H]([C@@H](C)CCCC(C)(C)O)CC[C@@H]23)C[C@@H](O)[C@H](CC)[C@@H]1O`, in that order: 150 and 4200.
For `C=C1/C(=C\C=C2/CCC[C@]3(C)[C@@H]([C@@H](C)CCCC(C)(C)O)CC[C@@H]23)C[C@@H](O)C[C@@H]1O`, in that order: 400 and 3571.
Taken in the same sequence, the figures for `C=C1/C(=C\C=C2/CCC[C@]3(C)[C@@H]([C@H](C)CCCC(C)(C)O)CC[C@@H]23)C[C@@H](O)[C@H](C)[C@@H]1O` were 400 and 258.
With `C=C1/C(=C\C=C2/CCC[C@]3(C)[C@@H]([C@@H](C)CCCC(C)(C)O)CC[C@@H]23)C[C@@H](O)[C@H](C)[C@@H]1O`, the relative binding affinity (RBA) in test [1] came out at 1200. Moreover, the Potency in the test with HL-60 was 9688.
Taken in the same sequence, the figures for `C=C1/C(=C\C=C2/CCC[C@]3(C)[C@@H]([C@H](C)CCCC(C)(C)O)CC[C@@H]23)C[C@@H](O)[C@H](CCCC)[C@@H]1O` were 8 and 74.
